Data taken from ChEMBL document CHEMBL4229380, “Arylureas derived from colchicine: Enhancement of colchicine oncogene downregulation activity” (Eur J Med Chem, 2018).

Tested on: HT-29
Assay: Induction of apoptosis in human HT-29 cells assessed as necrotic cells at 20 nM after 48 hrs by Annexin V-FITC staining-based flow cytometric analysis (reference value: 2 +/- 6%)
Format: functional
Settings: not given

Structure (SMILES)	Activity [%]
COc1cc2c(c(OC)c1OC)-c1ccc(OC)c(=O)cc1[C@@H](NC(=O)Nc1cc(C(F)(F)F)cc(C(F)(F)F)c1)CC2	1

Tested on: MCF7
Assay: Antiproliferative activity against human MCF7 cells after 2 days by MTT assay
Format: functional, cell-based
Settings: MCF7, 48 h
How it was run: (§1)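 Cells (5×10^3 per well) in DMEM with 10% FBS, glucose, glutamine and antibiotics were exposed to serial dilutions (stocks in DMSO) for 2 days at 37 °C, 5% CO2. MTT was added for 3 h, formazan was dissolved in DMSO and absorbance read at 490 nm. Viability was taken as % of untreated cells. IC50 was read graphically from three independent experiments.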

Structure (SMILES)	IC50 [nM]
COc1cc2c(c(OC)c1OC)-c1ccc(OC)c(=O)cc1[C@@H](NC(=O)Nc1ccccc1F)CC2	6
COc1cc2c(c(OC)c1OC)-c1ccc(OC)c(=O)cc1[C@@H](NC(=O)Nc1ccccc1C#N)CC2	11
COc1cc2c(c(OC)c1OC)-c1ccc(OC)c(=O)cc1[C@@H](NC(=O)Nc1cc(C(F)(F)F)cc(C(F)(F)F)c1)CC2	1800

Further molecules by falling IC50, results first:

IC50 [nM]	Structure (SMILES)
24	COc1cc2c(c(OC)c1OC)-c1ccc(OC)c(=O)cc1[C@@H](NC(=O)Nc1ccc(Cl)cc1Cl)CC2
10	COc1cc2c(c(OC)c1OC)-c1ccc(OC)c(=O)cc1[C@@H](NC(=O)Nc1ccc3ccccc3c1)CC2

Tested on: HEK293
Assay: Antiproliferative activity against human HEK293 cells after 2 days by MTT assay
Format: cell-based
Settings: HEK293, 48 h
How it was run: as §1

Structure (SMILES)	IC50 [nM]
COc1cc2c(c(OC)c1OC)-c1ccc(OC)c(=O)cc1[C@@H](NC(=O)Nc1ccccc1F)CC2	5
COc1cc2c(c(OC)c1OC)-c1ccc(OC)c(=O)cc1[C@@H](NC(=O)Nc1ccccc1C#N)CC2	11
COc1cc2c(c(OC)c1OC)-c1ccc(OC)c(=O)cc1[C@@H](NC(=O)Nc1ccc(Cl)cc1Cl)CC2	32
COc1cc2c(c(OC)c1OC)-c1ccc(OC)c(=O)cc1[C@@H](NC(=O)Nc1ccc3ccccc3c1)CC2	7
COc1cc2c(c(OC)c1OC)-c1ccc(OC)c(=O)cc1[C@@H](NC(=O)Nc1cc(C(F)(F)F)cc(C(F)(F)F)c1)CC2	1500

Tested on: HeLa
Assay: Antiproliferative activity against human HeLa cells after 2 days by MTT assay
Format: functional, cell-based
Settings: 48 h
How it was run: as §1

Structure (SMILES)	IC50 [nM]
COc1cc2c(c(OC)c1OC)-c1ccc(OC)c(=O)cc1[C@@H](NC(=O)Nc1ccccc1F)CC2	6
COc1cc2c(c(OC)c1OC)-c1ccc(OC)c(=O)cc1[C@@H](NC(=O)Nc1ccccc1C#N)CC2	10
COc1cc2c(c(OC)c1OC)-c1ccc(OC)c(=O)cc1[C@@H](NC(=O)Nc1cc(C(F)(F)F)cc(C(F)(F)F)c1)CC2	1700

Further lines, results first:

IC50 [nM]	Structure (SMILES)
42	COc1cc2c(c(OC)c1OC)-c1ccc(OC)c(=O)cc1[C@@H](NC(=O)Nc1ccc(Cl)cc1Cl)CC2
7	COc1cc2c(c(OC)c1OC)-c1ccc(OC)c(=O)cc1[C@@H](NC(=O)Nc1ccc3ccccc3c1)CC2

Tested on: HT-29
Assay: Induction of apoptosis in human HT-29 cells assessed as viable cells at 20 nM after 48 hrs by Annexin V-FITC staining-based flow cytometric analysis (reference value: 82 +/- 1%)
Format: functional
Settings: HT-29, 48 h, read-out: Activity

Structure (SMILES)	viability at 0.02 µM [%]
COc1cc2c(c(OC)c1OC)-c1ccc(OC)c(=O)cc1[C@@H](NC(=O)Nc1cc(C(F)(F)F)cc(C(F)(F)F)c1)CC2	96

Tested on: HT-29
Assay: Antiproliferative activity against human HT-29 cells after 2 days by MTT assay
Format: functional, cell-based
Settings: HT-29, 48 h
How it was run: as §1

Structure (SMILES)	IC50 [nM]
COc1cc2c(c(OC)c1OC)-c1ccc(OC)c(=O)cc1[C@@H](NC(=O)Nc1ccccc1F)CC2	4.7
COc1cc2c(c(OC)c1OC)-c1ccc(OC)c(=O)cc1[C@@H](NC(=O)Nc1ccccc1C#N)CC2	11
COc1cc2c(c(OC)c1OC)-c1ccc(OC)c(=O)cc1[C@@H](NC(=O)Nc1cc(C(F)(F)F)cc(C(F)(F)F)c1)CC2	2600

Continued, values first:

IC50 [nM]	Structure (SMILES)
31	COc1cc2c(c(OC)c1OC)-c1ccc(OC)c(=O)cc1[C@@H](NC(=O)Nc1ccc(Cl)cc1Cl)CC2
8	COc1cc2c(c(OC)c1OC)-c1ccc(OC)c(=O)cc1[C@@H](NC(=O)Nc1ccc3ccccc3c1)CC2

Tested on: HT-29
Assay: Induction of apoptosis in human HT-29 cells assessed as apoptotic cells at 20 nM after 48 hrs by Annexin V-FITC staining-based flow cytometric analysis (reference value: 13 +/- 3%)
Format: functional
Settings: not given

Structure (SMILES)	Activity [%]
COc1cc2c(c(OC)c1OC)-c1ccc(OC)c(=O)cc1[C@@H](NC(=O)Nc1cc(C(F)(F)F)cc(C(F)(F)F)c1)CC2	4
